# Reference: ChEMBL document CHEMBL5678815 (Clin Cancer Res, 2017)
# Key:
# [1] = molecular target: RAC-beta serine/threonine-protein kinase (Homo sapiens) (UniProt P31751); test: Inhibition of human AKT2 assessed as remaining activity at 1 uM by ATP-competition binding assay relative to control
# In short: (§1)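 KINOMEscan ATP-site-dependent competition binding panel of 395 human kinases, with compound tested at 1 μM. Binding is reported as remaining signal relative to control.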
# [2] = molecular target: 5'-AMP-activated protein kinase catalytic subunit alpha-1 (Homo sapiens) (UniProt Q13131); test: Inhibition of human AMPK-alpha1 assessed as remaining activity at 1 uM by ATP-competition binding assay relative to control; in short: as §1
# [3] = molecular target: Tyrosine-protein kinase Blk (Homo sapiens) (UniProt P51451); test: Inhibition of human BLK assessed as remaining activity at 1 uM by ATP-competition binding assay relative to control; in short: as §1
# [4] = molecular target: Tyrosine-protein kinase CSK (Homo sapiens) (UniProt P41240); test: Inhibition of human CSK assessed as remaining activity at 1 uM by ATP-competition binding assay relative to control; in short: as §1
# [5] = molecular target: Casein kinase I isoform epsilon (Homo sapiens) (UniProt P49674); test: Inhibition of human CSNK1E assessed as remaining activity at 1 uM by ATP-competition binding assay relative to control; in short: as §1
# [6] = molecular target: Casein kinase I isoform gamma-3 (Homo sapiens) (UniProt Q9Y6M4); test: Inhibition of human CSNK1G3 assessed as remaining activity at 1 uM by ATP-competition binding assay relative to control; in short: as §1
# [7] = molecular target: Dual specificity tyrosine-phosphorylation-regulated kinase 1B (Homo sapiens) (UniProt Q9Y463); test: Inhibition of human DYRK1B assessed as remaining activity at 1 uM by ATP-competition binding assay relative to control; in short: as §1
# [8] = test system: Epidermal growth factor receptor (Homo sapiens), P00533 [UNDEFINED MUTATION]; test: Inhibition of human EGFR L747-E749del/A750P mutant assessed as remaining activity at 1 uM by ATP-competition binding assay relative to control
# In short: (§2)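 KINOMEscan ATP-site-dependent competition binding assay across a 395-kinase human panel including mutants; compound tested at 1μM; binding expressed relative to control signal.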
# [9] = test system: Epidermal growth factor receptor (Homo sapiens), P00533 [L858R]; test: Inhibition of human EGFR L858R mutant assessed as remaining activity at 1 uM by ATP-competition binding assay relative to control; in short: as §2
# [10] = test system: Epidermal growth factor receptor (Homo sapiens), P00533 [L858R,T790M]; test: Inhibition of human EGFR L858R/T790M mutant assessed as remaining activity at 1 uM by ATP-competition binding assay relative to control; in short: as §2
# [11] = molecular target: Ephrin type-B receptor 2 (Homo sapiens) (UniProt P29323); test: Inhibition of human EPHB2 assessed as remaining activity at 1 uM by ATP-competition binding assay relative to control
# In short: (§3)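 Single-point profiling at 1μM in an ATP-site-dependent competition binding assay across a panel of 395 human kinases, including mutant forms. The read-out is kinase binding signal in the presence of test agent, expressed as inhibition relative to the control signal. This screen assessed noncovalent binding interactions.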
# [12] = molecular target: Receptor tyrosine-protein kinase erbB-2 (Homo sapiens) (UniProt P04626); test: Inhibition of human ERBB2 assessed as remaining activity at 1 uM by ATP-competition binding assay relative to control; in short: as §3
# [13] = molecular target: Mitogen-activated protein kinase 6 (Homo sapiens) (UniProt Q16659); test: Inhibition of human ERK3 assessed as remaining activity at 1 uM by ATP-competition binding assay relative to control; in short: as §3
# [14] = molecular target: Serine/threonine-protein kinase/endoribonuclease IRE1 (Homo sapiens) (UniProt O75460); test: Inhibition of human ERN1 assessed as remaining activity at 1 uM by ATP-competition binding assay relative to control; in short: as §3
# [15] = molecular target: Tyrosine-protein kinase HCK (Homo sapiens) (UniProt P08631); test: Inhibition of human HCK assessed as remaining activity at 1 uM by ATP-competition binding assay relative to control; in short: as §3
# [16] = molecular target: Tyrosine-protein kinase Lck (Homo sapiens) (UniProt P06239); test: Inhibition of human LCK assessed as remaining activity at 1 uM by ATP-competition binding assay relative to control; in short: as §3
# [17] = molecular target: Mitogen-activated protein kinase kinase kinase 13 (Homo sapiens) (UniProt O43283); test: Inhibition of human LZK assessed as remaining activity at 1 uM by ATP-competition binding assay relative to control; in short: as §3
# [18] = test system: Mast/stem cell growth factor receptor Kit (Homo sapiens), P10721 [V559D]; test: Inhibition of human KIT V559D mutant assessed as remaining activity at 1 uM by ATP-competition binding assay relative to control; in short: as §3
# [19] = molecular target: Serine/threonine-protein kinase PAK 1 (Homo sapiens) (UniProt Q13153); test: Inhibition of human PAK1 assessed as remaining activity at 1 uM by ATP-competition binding assay relative to control; in short: as §3
# [20] = molecular target: Serine/threonine-protein kinase PAK 2 (Homo sapiens) (UniProt Q13177); test: Inhibition of human PAK2 assessed as remaining activity at 1 uM by ATP-competition binding assay relative to control; in short: as §3
# [21] = molecular target: Serine/threonine-protein kinase pim-2 (Homo sapiens) (UniProt Q9P1W9); test: Inhibition of human PIM2 assessed as remaining activity at 1 uM by ATP-competition binding assay relative to control
# In short: (§4)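 Single-concentration (1 μM) screen in an ATP-site-dependent competition binding assay (KINOMEscan, outsourced) covering 395 human kinases, mutants included. Non-covalent binding was read as the remaining signal relative to the control signal.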
# [22] = molecular target: Protein kinase C eta type (Homo sapiens) (UniProt P24723); test: Inhibition of human PRKCH assessed as remaining activity at 1 uM by ATP-competition binding assay relative to control; in short: as §4
# [23] = molecular target: SRSF protein kinase 3 (Homo sapiens) (UniProt Q9UPE1); test: Inhibition of human SRPK3 assessed as remaining activity at 1 uM by ATP-competition binding assay relative to control; in short: as §4
# [24] = molecular target: Serine/threonine-protein kinase 35 (Homo sapiens) (UniProt Q8TDR2); test: Inhibition of human STK35 assessed as remaining activity at 1 uM by ATP-competition binding assay relative to control; in short: as §4
# [25] = molecular target: Tyrosine-protein kinase Tec (Homo sapiens) (UniProt P42680); test: Inhibition of human TEC assessed as remaining activity at 1 uM by ATP-competition binding assay relative to control; in short: as §2
# [26] = Antitumor activity against human CLL mononuclear cells xenografted NSG mouse assessed as inhibition in the phosphorylation of ERK at 0.3 mg/ml preadministered with compound via drinking water and measured after 3 weeks by flow cytometry analysis relative to control; type: functional; details: CLL mononuclear cell, 504 h
# In short: (§5)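 Primary CLL patient mononuclear cells (1 × 10^8 per mouse) engrafted into NSG mice on day 0 after busulfan priming on day −1. Vehicle or drug was given in drinking water from day −1. Mice were killed 3 weeks after engraftment; spleens homogenized, filtered and RBC-lysed; whole blood collected. Six patients, 2–5 mice per patient; paired t-test per patient.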
# [27] = Antileukemic activity against human CLL mononuclear cells xenografted NSG mouse assessed as reduction in spleen cells at 0.3 to 0.16 mg/ml preadministered with compound via drinking water and measured after 3 weeks by flow cytometry analysis relative to control; type: functional, CLL mononuclear cell; set-up: scale not given: the % may be the effect or the level left; details: dose 0.3-0.16 mg/ml, at 0.16 to 0.3 mg/mL; in short: as §5
# Sequence of Serine/threonine-protein kinase pim-2 (Homo sapiens) (Q9P1W9 whole entry, looked up): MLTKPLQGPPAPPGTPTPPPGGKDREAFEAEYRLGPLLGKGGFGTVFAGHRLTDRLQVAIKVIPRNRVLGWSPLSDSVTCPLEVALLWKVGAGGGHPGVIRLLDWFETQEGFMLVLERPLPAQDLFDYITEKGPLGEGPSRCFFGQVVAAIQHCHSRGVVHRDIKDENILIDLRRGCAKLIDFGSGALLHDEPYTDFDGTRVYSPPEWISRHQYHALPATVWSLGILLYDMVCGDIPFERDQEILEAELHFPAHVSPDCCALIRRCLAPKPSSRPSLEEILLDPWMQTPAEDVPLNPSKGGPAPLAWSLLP
# Sequence of Tyrosine-protein kinase Blk (Homo sapiens) (P51451 2-505 limits assumed): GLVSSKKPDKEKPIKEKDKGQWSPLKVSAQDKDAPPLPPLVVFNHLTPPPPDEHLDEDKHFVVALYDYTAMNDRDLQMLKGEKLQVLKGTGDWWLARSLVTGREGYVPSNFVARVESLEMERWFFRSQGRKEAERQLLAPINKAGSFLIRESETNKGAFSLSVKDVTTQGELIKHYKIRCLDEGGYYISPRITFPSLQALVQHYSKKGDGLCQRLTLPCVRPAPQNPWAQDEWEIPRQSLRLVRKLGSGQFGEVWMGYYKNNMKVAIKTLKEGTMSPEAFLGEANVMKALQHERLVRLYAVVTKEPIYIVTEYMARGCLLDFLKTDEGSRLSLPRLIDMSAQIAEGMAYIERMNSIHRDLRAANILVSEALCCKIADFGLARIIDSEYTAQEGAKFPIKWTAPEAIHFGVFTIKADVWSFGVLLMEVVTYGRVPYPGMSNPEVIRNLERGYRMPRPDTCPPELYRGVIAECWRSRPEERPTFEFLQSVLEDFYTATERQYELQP
# Sequence of Tyrosine-protein kinase HCK (Homo sapiens) (P08631 2-526 limits assumed): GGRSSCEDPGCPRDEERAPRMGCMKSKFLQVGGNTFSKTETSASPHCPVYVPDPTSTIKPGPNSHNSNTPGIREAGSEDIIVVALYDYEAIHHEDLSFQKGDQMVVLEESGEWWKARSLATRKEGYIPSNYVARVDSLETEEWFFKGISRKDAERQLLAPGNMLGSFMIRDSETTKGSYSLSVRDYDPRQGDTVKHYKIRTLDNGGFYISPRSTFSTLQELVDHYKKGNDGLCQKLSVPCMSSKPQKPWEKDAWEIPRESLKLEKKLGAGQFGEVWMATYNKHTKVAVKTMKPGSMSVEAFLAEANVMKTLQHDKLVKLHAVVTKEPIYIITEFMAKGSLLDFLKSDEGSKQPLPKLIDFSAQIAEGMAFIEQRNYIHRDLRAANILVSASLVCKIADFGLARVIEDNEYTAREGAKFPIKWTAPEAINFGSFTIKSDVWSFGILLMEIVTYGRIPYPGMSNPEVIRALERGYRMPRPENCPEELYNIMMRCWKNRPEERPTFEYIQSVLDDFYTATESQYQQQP
# Sequence of Dual specificity tyrosine-phosphorylation-regulated kinase 1B (Homo sapiens) (Q9Y463 whole entry, looked up): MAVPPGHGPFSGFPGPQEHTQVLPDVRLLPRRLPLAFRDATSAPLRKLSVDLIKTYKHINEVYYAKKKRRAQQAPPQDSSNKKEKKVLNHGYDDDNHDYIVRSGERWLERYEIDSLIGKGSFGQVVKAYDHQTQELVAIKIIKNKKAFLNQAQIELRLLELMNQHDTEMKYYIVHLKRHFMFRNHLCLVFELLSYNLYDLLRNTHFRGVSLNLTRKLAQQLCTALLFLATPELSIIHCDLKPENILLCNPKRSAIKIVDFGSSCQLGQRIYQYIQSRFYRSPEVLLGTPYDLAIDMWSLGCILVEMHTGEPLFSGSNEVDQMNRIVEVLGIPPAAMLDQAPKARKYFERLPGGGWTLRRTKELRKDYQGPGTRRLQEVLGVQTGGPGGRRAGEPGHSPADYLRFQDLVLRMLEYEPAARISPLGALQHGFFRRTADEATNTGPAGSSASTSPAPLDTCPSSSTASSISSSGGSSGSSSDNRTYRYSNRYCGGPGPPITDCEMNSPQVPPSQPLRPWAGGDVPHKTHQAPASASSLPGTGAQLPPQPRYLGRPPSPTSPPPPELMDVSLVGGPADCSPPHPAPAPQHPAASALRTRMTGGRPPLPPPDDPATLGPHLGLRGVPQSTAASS
# Sequence of Ephrin type-B receptor 2 (Homo sapiens) (P29323 whole entry): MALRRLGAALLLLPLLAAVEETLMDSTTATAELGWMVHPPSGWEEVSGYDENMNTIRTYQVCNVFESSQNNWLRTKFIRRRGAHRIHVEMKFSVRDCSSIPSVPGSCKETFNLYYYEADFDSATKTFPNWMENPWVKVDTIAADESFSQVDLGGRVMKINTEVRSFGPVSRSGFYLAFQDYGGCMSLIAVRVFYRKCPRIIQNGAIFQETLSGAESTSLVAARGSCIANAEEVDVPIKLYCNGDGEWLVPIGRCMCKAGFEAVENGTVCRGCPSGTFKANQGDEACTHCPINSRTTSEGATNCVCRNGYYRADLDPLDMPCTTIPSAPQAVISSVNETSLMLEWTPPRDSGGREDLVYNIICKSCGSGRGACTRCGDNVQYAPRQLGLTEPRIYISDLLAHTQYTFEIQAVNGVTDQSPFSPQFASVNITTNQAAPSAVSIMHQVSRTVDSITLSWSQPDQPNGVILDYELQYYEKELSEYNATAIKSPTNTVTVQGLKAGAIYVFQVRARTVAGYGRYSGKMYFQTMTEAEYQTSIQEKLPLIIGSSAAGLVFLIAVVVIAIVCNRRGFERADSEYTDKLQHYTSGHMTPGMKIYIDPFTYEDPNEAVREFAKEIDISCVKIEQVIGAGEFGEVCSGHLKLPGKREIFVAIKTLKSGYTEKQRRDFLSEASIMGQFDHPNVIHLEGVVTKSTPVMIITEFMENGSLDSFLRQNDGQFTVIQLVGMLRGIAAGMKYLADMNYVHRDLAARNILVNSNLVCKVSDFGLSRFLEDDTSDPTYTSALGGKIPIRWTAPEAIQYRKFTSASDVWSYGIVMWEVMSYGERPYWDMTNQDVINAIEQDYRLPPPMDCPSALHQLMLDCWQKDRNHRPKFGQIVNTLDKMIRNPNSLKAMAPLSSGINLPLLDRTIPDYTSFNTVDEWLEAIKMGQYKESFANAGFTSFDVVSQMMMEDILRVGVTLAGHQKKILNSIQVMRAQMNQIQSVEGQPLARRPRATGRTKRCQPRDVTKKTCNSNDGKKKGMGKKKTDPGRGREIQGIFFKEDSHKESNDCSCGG
# Sequence of Mast/stem cell growth factor receptor Kit (Homo sapiens), P10721 [V559D] (P10721 whole entry V559D): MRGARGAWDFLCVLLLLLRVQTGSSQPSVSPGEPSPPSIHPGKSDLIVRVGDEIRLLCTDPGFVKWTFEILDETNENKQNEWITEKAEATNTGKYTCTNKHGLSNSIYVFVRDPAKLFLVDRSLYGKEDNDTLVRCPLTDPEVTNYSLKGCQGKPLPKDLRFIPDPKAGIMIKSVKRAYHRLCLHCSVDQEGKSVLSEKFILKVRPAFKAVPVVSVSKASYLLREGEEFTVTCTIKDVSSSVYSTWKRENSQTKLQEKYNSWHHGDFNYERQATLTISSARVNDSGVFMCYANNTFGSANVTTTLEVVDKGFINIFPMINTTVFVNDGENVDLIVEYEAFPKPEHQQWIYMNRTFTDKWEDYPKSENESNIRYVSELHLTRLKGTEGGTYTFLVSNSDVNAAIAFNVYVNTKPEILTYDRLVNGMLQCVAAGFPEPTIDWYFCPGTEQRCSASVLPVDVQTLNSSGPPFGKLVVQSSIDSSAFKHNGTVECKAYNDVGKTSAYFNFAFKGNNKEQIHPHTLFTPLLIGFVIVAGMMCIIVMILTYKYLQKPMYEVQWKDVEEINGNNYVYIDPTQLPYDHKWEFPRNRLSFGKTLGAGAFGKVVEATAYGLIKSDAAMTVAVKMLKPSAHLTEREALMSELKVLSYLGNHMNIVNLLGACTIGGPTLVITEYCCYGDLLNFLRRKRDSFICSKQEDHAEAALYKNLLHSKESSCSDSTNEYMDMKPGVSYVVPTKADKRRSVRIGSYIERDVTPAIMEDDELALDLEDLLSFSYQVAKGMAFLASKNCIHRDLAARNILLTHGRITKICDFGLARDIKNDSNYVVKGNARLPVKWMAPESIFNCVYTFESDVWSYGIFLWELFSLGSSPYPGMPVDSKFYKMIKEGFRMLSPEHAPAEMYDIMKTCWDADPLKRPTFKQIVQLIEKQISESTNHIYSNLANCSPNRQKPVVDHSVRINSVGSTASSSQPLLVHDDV
# Sequence of Serine/threonine-protein kinase PAK 2 (Homo sapiens) (Q13177 whole entry): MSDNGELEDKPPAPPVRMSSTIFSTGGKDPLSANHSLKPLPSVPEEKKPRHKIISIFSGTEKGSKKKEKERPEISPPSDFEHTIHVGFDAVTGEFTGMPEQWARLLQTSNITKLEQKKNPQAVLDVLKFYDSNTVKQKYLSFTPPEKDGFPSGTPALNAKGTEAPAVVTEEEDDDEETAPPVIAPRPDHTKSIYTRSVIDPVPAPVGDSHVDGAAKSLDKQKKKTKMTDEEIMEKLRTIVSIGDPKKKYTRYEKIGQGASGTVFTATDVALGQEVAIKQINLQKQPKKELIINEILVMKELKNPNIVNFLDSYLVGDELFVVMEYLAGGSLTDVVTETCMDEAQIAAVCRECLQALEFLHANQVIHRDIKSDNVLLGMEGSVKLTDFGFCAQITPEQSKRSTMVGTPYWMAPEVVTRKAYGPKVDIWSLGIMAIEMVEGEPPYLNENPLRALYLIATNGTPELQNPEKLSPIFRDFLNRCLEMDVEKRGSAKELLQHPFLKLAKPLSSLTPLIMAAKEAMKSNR
# Sequence of Tyrosine-protein kinase CSK (Homo sapiens) (P41240 2-450 limits assumed): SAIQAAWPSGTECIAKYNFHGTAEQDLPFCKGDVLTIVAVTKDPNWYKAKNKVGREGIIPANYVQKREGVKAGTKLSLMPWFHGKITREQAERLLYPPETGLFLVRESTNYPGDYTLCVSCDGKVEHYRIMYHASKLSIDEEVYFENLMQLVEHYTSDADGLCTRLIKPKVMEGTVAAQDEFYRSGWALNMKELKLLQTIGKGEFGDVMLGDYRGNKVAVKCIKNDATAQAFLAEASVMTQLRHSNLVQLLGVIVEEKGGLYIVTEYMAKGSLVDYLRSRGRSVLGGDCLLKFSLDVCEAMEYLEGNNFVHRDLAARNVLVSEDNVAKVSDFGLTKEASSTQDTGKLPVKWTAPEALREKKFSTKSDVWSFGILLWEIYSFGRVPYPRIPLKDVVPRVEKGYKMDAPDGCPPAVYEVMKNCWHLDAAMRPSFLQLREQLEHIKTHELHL
structure (smiles),measurement,setting,value
CC#CC(=O)N1CCC[C@H]1c1nc(-c2ccc(C(=O)Nc3ccccn3)cc2)c2c(N)nccn12 [ACALABRUTINIB],Activity,[1],100%
same,Activity,[2],86%
same,Activity,[3],61%
same,Activity,[4],86%
same,Activity,[5],90%
same,Activity,[6],100%
same,Activity,[7],93%
same,Activity,[8],87%
same,Activity,[9],94%
same,Activity,[10],94%
same,Activity,[11],69%
same,Activity,[12],2.1%
same,Activity,[13],94%
same,Activity,[14],85%
same,Activity,[15],62%
same,Activity,[16],90%
same,Activity,[17],83%
same,Activity,[18],53%
same,Activity,[19],87%
same,Activity,[20],78%
same,Activity,[21],79%
same,Activity,[22],87%
same,Activity,[23],93%
same,Activity,[24],100%
same,Activity,[25],6.4%
same,inhibition in vivo at 300 µg/mL,[26],79%
same,Activity,[27],33%
